Assay results from ChEMBL document CHEMBL1148721 (J Med Chem, 2007).

Columns and labels:
[1] = Agonist activity at GABAC rho 1 receptor S168T mutant expressed in tsA-201 cells by FMP assay; type: functional, cell-based; details: Homo sapiens, tsA201
[2] = Displacement of [3H]muscimol from GABAA receptor in rat brain membrane; type: cell membranes
Procedure, shortened: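 Native GABAA receptor affinity was measured by [3H]muscimol binding to rat brain membranes. Ki was calculated from pKi; ≥3 experiments in duplicate.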

[3] = Agonist activity at human GABA alpha-1-beta-2-gamma-2s receptor expressed in Xenopus oocytes by two electrode voltage-clamp assay; type: functional, cell-based; details: Oocyte
[4] = Agonist activity at human GABAC rho 1 receptor expressed in HEK293 cells by FMP assay; type: functional, cell-based; details: for EC50: Homo sapiens, HEK293
[5] = Agonist activity at human GABAC rho 1 receptor expressed in HEK293 cells by FMP assay relative to GABA; type: functional
Procedure, shortened: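 Stable human ρ1 HEK293 clone kept in 1 mg/mL G-418 and plated on poly-D-lysine plates for 16-24 h. Dye loading for 30 min at 37 °C in HBSS + 20 mM HEPES pH 7.4. Emission at 560 nm (excitation 530 nm) recorded before and up to 1 min after agonist. Concentration-response curves built from maximal responses; Rmax given as % of GABA; duplicates, ≥3 experiments.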

[6] = Agonist activity at GABAC rho 1 receptor expressed in tsA-201 cells by FMP assay; type: functional, cell-based; details: Homo sapiens, tsA201
[7] = Agonist activity at GABAC rho 1 receptor expressed in tsA-201 cells by FMP assay relative to GABA; type: functional, Homo sapiens
Procedure, shortened: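 Human ρ1 (WT) transiently expressed in tsA-201 cells via Polyfect, plated on poly-D-lysine plates 16-24 h post-transfection and assayed next day. Cells loaded with membrane potential dye in HBSS + 20 mM HEPES pH 7.4, 30 min at 37 °C. Fluorescence read (ex 530/em 560 nm) before and up to 1 min after agonist addition. Rmax expressed as % of GABA maximal response; ≥3 experiments in duplicate.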

[8] = Agonist activity at GABAC rho 1 receptor S168T mutant expressed in tsA-201 cells by FMP assay relative to GABA; type: functional, Homo sapiens
Procedure, shortened: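 tsA-201 cells transiently transfected with human ρ1 Ser168Thr cDNA, plated on poly-D-lysine after 16-24 h and assayed the next day. Cells loaded with membrane potential dye in HBSS/20 mM HEPES pH 7.4 for 30 min at 37 °C. Fluorescence (ex 530/em 560 nm) read up to 1 min after agonist addition. Rmax given as % of GABA maximum at the same receptor; duplicates, at least three experiments.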

[9] = Agonist activity at human GABAC rho 1 receptor expressed in HEK293 cells by Whole-cell patch-clamp technique relative to GABA; type: functional
Procedure, shortened: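 HEK293 cells cotransfected with human ρ1 plus GFP (Targefect) and recorded 20-72 h later by whole-cell patch clamp at -60 mV, 20-22 °C. Bath solution: 140 mM NaCl, HEPES, pH 7.35. Agonists applied by gravity-fed multibarrel perfusion. Hill equation fitted to obtain EC50, nH and Imax; maximal response as % of GABA; ≥5 cells.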

[10] = Agonist activity at rat GABA alpha-1-T129S-beta-2-gamma-2 receptor mutant expressed in HEK293 cells by Whole-cell patch-clamp technique relative to GABA; type: functional
Procedure, shortened: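 Rat α1(Thr129Ser) with β2 and γ2S (1:1:2) transiently co-transfected with a GFP plasmid into HEK293 cells; whole-cell patch-clamp 20-72 h after transfection at 20-22 °C, clamp usually -60 mV, extracellular solution pH 7.35. Agonist applied by perfusion pipette. Hill-equation fit gives EC50 and Imax; maximal response as % of GABA maximum; at least five cells.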

[11] = Agonist activity at human GABAC rho 1 receptor expressed in HEK293 cells by Whole-cell patch-clamp technique; type: functional, cell-based
cells = type: functional, cell-based; details: HEK293
[12] = target: GABA A receptor alpha-1/beta-2/gamma-2 (Rattus norvegicus); assay: Agonist activity at GABA alpha-1-beta-2-gamma-2 receptor expressed in HEK293 cells by Whole-cell patch-clamp technique
[13] = Antagonist activity at human GABAc rho 1 receptor expressed in HEK293 cells by FMP assay; type: functional, cell-based
Procedure, shortened: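 Stable HEK293 line expressing human ρ1 (selected under G-418). Antagonist included with the loading dye in HBSS/20 mM HEPES pH 7.4 for 30 min at 37 °C, then agonist added. Fluorescence (ex 530/em 560 nm) read up to 1 min. Ki from inhibition curves by the Cheng-Prusoff relation using agonist concentration and EC50; duplicates, at least three experiments.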

| EC50 ([1]; read-out: EC50) [µM] | Ki [2] [µM] | EC50 [4] [µM] | EC50 ([6]; read-out: EC50) [µM] | EC50 ([6]; read-out: Log EC50 (converted)) [µM] | Structure (SMILES) | RUmax [5] [%] | RUmax [7] [%] | further results |
| --- | --- | --- | --- | --- | --- | --- | --- | --- |
| > 3000 | > 100 | 420 | 140 | 158 | O=C(O)Cc1[nH]cnc1-c1ccccc1 | 98 | 131 | EC50 [3]: > 1 mM |
|  | > 100 | > 1000 |  |  | Cc1cccc(-c2nc[nH]c2CC(=O)O)c1 |  |  |  |
|  | > 100 | > 1000 |  |  | O=C(O)Cc1[nH]c(Cl)nc1-c1ccccc1 |  |  |  |
|  | > 100 | > 1000 |  |  | O=C(O)Cc1c[nH]c(-c2ccccc2)n1 |  |  |  |
|  | > 100 |  |  |  | O=C(O)Cc1c[nH]c(Cl)n1 |  |  | EC50 [3]: > 1 mM |
| > 1000 | 67 | 22 | 11 | 10 | Cc1[nH]cnc1CC(=O)O | 95 | 106 | Log Ki [2]: -4.2; EC50 [3]: > 1 mM; RUmax [9]: 66%; EC50 ([11]; read-out: EC50): 31 µM; EC50 ([11]; read-out: Log EC50 (converted)): 31.6 µM; EC50 (cells; read-out: EC50): > 1000 µM; EC50 [12]: > 1 mM |
|  | > 100 | > 1000 |  |  | O=C(O)Cc1[nH]cnc1I |  |  |  |
|  | > 100 | > 1000 |  |  | Cc1ccccc1-c1nc[nH]c1CC(=O)O |  |  |  |
| > 3000 | > 100 | 210 | 330 | 316 | O=C(O)Cc1[nH]cnc1-c1ccc(F)cc1 | 115 | 94 |  |
|  | > 100 | > 1000 |  |  | Cc1nc(CC(=O)O)c[nH]1 |  |  |  |

Continued, compound first:

| Structure (SMILES) | EC50 ([1]; read-out: EC50) [µM] | Ki [2] [µM] | EC50 [4] [µM] | EC50 ([6]; read-out: EC50) [µM] | EC50 ([6]; read-out: Log EC50 (converted)) [µM] | RUmax [5] [%] | RUmax [7] [%] | further results |
| --- | --- | --- | --- | --- | --- | --- | --- | --- |
| Cc1ccc(-c2nc[nH]c2CC(=O)O)cc1 | > 3000 | > 100 | 240 | 220 | 200 | 111 | 127 |  |
| NCCCC(=O)O [GAMMA-AMINOBUTYRIC ACID] |  |  |  |  |  | 100 | 100 | RUmax [8]: 100%; RUmax [9]: 100%; RUmax [10]: 100% |
| O=C(O)Cc1c[nH]cn1 [IMIDAZOLE ACETIC ACID] | 100 | 0.65 | 13 | 5.5 | 5.01 | 32 | 37 | Log Ki [2]: -6.2; RUmax [8]: 10%; RUmax [9]: 7.5%; EC50 ([11]; read-out: EC50): 5.5 µM; EC50 ([11]; read-out: Log EC50 (converted)): 5.5 µM; EC50 (cells; read-out: EC50): 20 µM; EC50 (cells; read-out: Log EC50 (converted)): 20 µM; RUmax [10]: 39% |
| O=C(O)C1=CCNCC1 [ISOGUVACINE] |  |  | 67 |  |  | 97 |  |  |
| CP(=O)(O)C1=CCNCC1 |  |  |  |  |  |  |  | Ki ([4]; hek293): 1300 nM |
| CC1N=C(CC(=O)O)C(c2ccccc2)=N1 (stereo unspecified) |  | > 100 | > 1000 |  |  |  |  | EC50 [3]: > 1 mM |
| Oc1noc2c1CCNC2 [GABOXADOL] |  |  |  |  |  |  |  | Ki [13]: 100 µM; Log Ki [13]: -4 |
| NCc1cc(O)no1 [MUSCIMOL] | 24 |  | 2.2 | 0.62 | 0.631 | 101 | 104 | EC50 ([1]; read-out: Log EC50 (converted)): 25.1 µM; RUmax [8]: 96% |
